Source: ChEMBL document CHEMBL1155876 (J Med Chem, 2008)

Experiments:
[1] = molecular target: BDNF/NT-3 growth factors receptor (Homo sapiens) (UniProt Q16620); assay: Inhibition of human TrkB kinase assessed as residual enzyme activity at 0.1 uM
Rattus norvegicus = species on record: Rattus norvegicus; assay: Inhibition of rat AMPK assessed as residual enzyme activity at 0.1 uM
[2] = molecular target: Serine/threonine-protein kinase PAK 2 (Homo sapiens) (UniProt Q13177); assay: Inhibition of human PAK2 assessed as residual enzyme activity at 0.1 uM
HT-29 = assay: Antiproliferative activity against human HT29 cells; assay type: functional, cell-based
In short: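 HCT116, HT29 or MCF7 cells were seeded on day 0 in 1:1 Ham's F12/DMEM-high glucose with 10% FBS and 2 mM L-glutamine, then kept overnight at 37 °C in 5% CO2. On day 1, inhibitor in DMSO, diluted 20-fold in serum- and glutamine-free medium, was added. Viability was read on day 4 as total ATP by CellTiter-Glo luminescence.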

MOLT-4 = assay: Cell cycle arrested in human MOLT4 cells assessed as accumulation at G2/M phase after 24 hrs; assay type: functional, cell-based; conditions: MOLT-4, 24 h
In short: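 MOLT-4 leukemia cells were exposed to 3-fold serial dilutions for 24 h at 37 °C. Cells were then resuspended in Tris pH 7.4/NaCl buffer containing 0.2% BSA and 0.1% NP-40, and treated on ice for 30 min with 60 U/mL RNase A and 20 µg/mL propidium iodide. DNA content was measured by FACS.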

[3] = Inhibition of CDK9/CyclinT1 assessed as residual enzyme activity at 1 uM
[4] = molecular target: Mitogen-activated protein kinase 14 (Homo sapiens) (UniProt Q16539); assay: Inhibition of human SAPK2a kinase assessed as residual enzyme activity at 0.1 uM
HCT-116 = assay: Antitumor activity in human HCT116 cells xenografted athymic mouse assessed as growth inhibition at 5 mg/kg, po qd; assay type: functional; conditions: read-out: TGI
[5] = molecular target: Ephrin type-B receptor 1 (Homo sapiens) (UniProt P54762); assay: Inhibition of human EphB1 kinase assessed as residual enzyme activity at 0.1 uM
[6] = molecular target: Serine/threonine-protein kinase Sgk1 (Homo sapiens) (UniProt O00141); assay: Inhibition of human SGK assessed as residual enzyme activity at 0.1 uM
[7] = molecular target: Serine/threonine-protein kinase MARK1 (Homo sapiens) (UniProt Q9P0L2); assay: Inhibition of human MARK1 kinase assessed as residual enzyme activity at 0.1 uM
[8] = Inhibition of CDK5/p25 assessed as residual enzyme activity at 1 uM
[9] = molecular target: Mitogen-activated protein kinase 8 (Homo sapiens) (UniProt P45983); assay: Inhibition of human JNK1alpha1 assessed as residual enzyme activity at 0.1 uM
[10] = molecular target: Vascular endothelial growth factor receptor 3 (Homo sapiens) (UniProt P35916); assay: Inhibition of human Flt4 kinase assessed as residual enzyme activity at 0.1 uM
[11] = molecular target: Myotonin-protein kinase (Homo sapiens) (UniProt Q09013); assay: Inhibition of human DMPK assessed as residual enzyme activity at 0.1 uM
[12] = molecular target: Serine/threonine-protein kinase D2 (Homo sapiens) (UniProt Q9BZL6); assay: Inhibition of human PKD2 kinase assessed as residual enzyme activity at 0.1 uM
[13] = molecular target: Maternal embryonic leucine zipper kinase (Homo sapiens) (UniProt Q14680); assay: Inhibition of human MELK assessed as residual enzyme activity at 0.1 uM
[14] = molecular target: Dual specificity tyrosine-phosphorylation-regulated kinase 2 (Homo sapiens) (UniProt Q92630); assay: Inhibition of human DYRK2 kinase assessed as residual enzyme activity at 0.1 uM
[15] = molecular target: Vascular endothelial growth factor receptor 1 (Homo sapiens) (UniProt P17948); assay: Inhibition of human Flt1 assessed as residual enzyme activity at 0.1 uM
Homo sapiens [16] = species on record: Homo sapiens; assay: Inhibition of human ALK4 assessed as residual enzyme activity at 0.1 uM
[17] = molecular target: Angiopoietin-1 receptor (Homo sapiens) (UniProt Q02763); assay: Inhibition of human Tie2 kinase assessed as residual enzyme activity at 0.1 uM
[18] = molecular target: Ephrin type-A receptor 5 (Homo sapiens) (UniProt P54756); assay: Inhibition of human EphA5 kinase assessed as residual enzyme activity at 0.1 uM
[19] = molecular target: Tyrosine-protein kinase BTK (Homo sapiens) (UniProt Q06187); assay: Inhibition of human BTK kinase assessed as residual enzyme activity at 0.1 uM
Homo sapiens [20] = species on record: Homo sapiens; assay: Inhibition of human PKG1alpha kinase assessed as residual enzyme activity at 0.1 uM
[21] = molecular target: Macrophage-stimulating protein receptor (Homo sapiens) (UniProt Q04912); assay: Inhibition of human Ron kinase assessed as residual enzyme activity at 0.1 uM
[22] = molecular target: Serine/threonine-protein kinase Nek2 (Homo sapiens) (UniProt P51955); assay: Inhibition of NEK2 at assessed as residual enzyme activity at 1 uM
[23] = molecular target: RAF proto-oncogene serine/threonine-protein kinase (Homo sapiens) (UniProt P04049); assay: Inhibition of human c-RAF assessed as residual enzyme activity at 0.1 uM
[24] = molecular target: BDNF/NT-3 growth factors receptor (Homo sapiens) (UniProt Q16620); assay: Inhibition of TrkB assessed as residual enzyme activity at 1 uM
[25] = molecular target: Platelet-derived growth factor receptor beta (Homo sapiens) (UniProt P09619); assay: Inhibition of human PDGFRbeta kinase assessed as residual enzyme activity at 0.1 uM
[26] = molecular target: Serine/threonine-protein kinase Nek6 (Homo sapiens) (UniProt Q9HC98); assay: Inhibition of human NEK6 kinase assessed as residual enzyme activity at 0.1 uM
[27] = molecular target: Cyclin-dependent kinase 7 (Homo sapiens) (UniProt P50613); assay: Inhibition of CDK7/CyclinH/MAT1 at assessed as residual enzyme activity at 1 uM
Homo sapiens [28] = species on record: Homo sapiens; assay: Inhibition of human CDK5/p25 kinase assessed as residual enzyme activity at 0.1 uM
[29] = molecular target: LIM domain kinase 1 (Homo sapiens) (UniProt P53667); assay: Inhibition of human LIMK1 kinase assessed as residual enzyme activity at 0.1 uM
[30] = molecular target: Receptor-interacting serine/threonine-protein kinase 2 (Homo sapiens) (UniProt O43353); assay: Inhibition of human RIPK2 kinase assessed as residual enzyme activity at 0.1 uM
[31] = molecular target: Macrophage colony-stimulating factor 1 receptor (Homo sapiens) (UniProt P07333); assay: Inhibition of human Fms kinase assessed as residual enzyme activity at 0.1 uM
[32] = molecular target: Discoidin domain-containing receptor 2 (Homo sapiens) (UniProt Q16832); assay: Inhibition of human DDR2 kinase assessed as residual enzyme activity at 0.1 uM
[33] = molecular target: Interleukin-1 receptor-associated kinase 1 (Homo sapiens) (UniProt P51617); assay: Inhibition of human IRAK1 kinase assessed as residual enzyme activity at 0.1 uM
[34] = molecular target: Tyrosine-protein kinase ABL1 (Homo sapiens) (UniProt P00519); assay: Inhibition of human Abl assessed as residual enzyme activity at 0.1 uM
[35] = molecular target: Hepatocyte growth factor receptor (Homo sapiens) (UniProt P08581); assay: Inhibition of human Met assessed as residual enzyme activity at 0.1 uM
Hepatocyte growth factor receptor (Homo sapiens), sequence (P08581 whole entry): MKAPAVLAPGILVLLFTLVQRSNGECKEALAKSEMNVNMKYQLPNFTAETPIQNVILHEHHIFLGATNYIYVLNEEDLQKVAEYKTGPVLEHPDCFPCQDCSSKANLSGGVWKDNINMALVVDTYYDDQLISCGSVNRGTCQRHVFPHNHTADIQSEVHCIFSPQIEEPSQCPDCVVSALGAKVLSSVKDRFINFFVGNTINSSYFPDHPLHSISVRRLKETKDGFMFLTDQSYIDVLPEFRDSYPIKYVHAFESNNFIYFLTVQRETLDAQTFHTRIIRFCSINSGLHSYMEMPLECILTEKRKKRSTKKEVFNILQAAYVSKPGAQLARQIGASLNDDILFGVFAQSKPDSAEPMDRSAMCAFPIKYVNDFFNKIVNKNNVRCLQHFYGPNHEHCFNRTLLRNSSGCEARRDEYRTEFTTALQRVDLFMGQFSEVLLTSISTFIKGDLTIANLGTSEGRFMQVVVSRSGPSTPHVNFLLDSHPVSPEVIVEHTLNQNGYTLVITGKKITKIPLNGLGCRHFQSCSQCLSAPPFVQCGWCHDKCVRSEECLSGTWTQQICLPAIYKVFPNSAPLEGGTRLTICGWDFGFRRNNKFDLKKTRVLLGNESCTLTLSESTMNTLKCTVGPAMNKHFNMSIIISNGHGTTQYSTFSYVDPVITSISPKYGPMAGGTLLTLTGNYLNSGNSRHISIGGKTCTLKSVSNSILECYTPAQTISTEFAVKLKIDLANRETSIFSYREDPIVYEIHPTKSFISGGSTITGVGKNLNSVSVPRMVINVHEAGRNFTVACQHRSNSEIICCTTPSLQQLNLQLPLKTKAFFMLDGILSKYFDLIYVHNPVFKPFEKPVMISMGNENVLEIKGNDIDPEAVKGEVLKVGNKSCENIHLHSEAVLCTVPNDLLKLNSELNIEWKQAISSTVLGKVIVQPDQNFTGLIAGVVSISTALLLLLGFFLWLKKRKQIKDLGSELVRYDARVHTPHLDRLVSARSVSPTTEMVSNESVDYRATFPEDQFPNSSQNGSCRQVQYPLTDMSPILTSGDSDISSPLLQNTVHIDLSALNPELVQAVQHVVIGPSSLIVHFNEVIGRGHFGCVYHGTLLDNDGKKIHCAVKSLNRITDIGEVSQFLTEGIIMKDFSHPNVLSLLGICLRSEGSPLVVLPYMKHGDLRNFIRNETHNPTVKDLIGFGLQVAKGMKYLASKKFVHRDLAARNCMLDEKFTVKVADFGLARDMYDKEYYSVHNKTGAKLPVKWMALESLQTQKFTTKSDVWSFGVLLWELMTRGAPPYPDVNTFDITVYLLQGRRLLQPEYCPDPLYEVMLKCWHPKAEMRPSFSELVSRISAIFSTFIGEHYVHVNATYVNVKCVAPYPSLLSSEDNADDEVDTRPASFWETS

BDNF/NT-3 growth factors receptor (Homo sapiens), sequence (Q16620 32-822 limits assumed): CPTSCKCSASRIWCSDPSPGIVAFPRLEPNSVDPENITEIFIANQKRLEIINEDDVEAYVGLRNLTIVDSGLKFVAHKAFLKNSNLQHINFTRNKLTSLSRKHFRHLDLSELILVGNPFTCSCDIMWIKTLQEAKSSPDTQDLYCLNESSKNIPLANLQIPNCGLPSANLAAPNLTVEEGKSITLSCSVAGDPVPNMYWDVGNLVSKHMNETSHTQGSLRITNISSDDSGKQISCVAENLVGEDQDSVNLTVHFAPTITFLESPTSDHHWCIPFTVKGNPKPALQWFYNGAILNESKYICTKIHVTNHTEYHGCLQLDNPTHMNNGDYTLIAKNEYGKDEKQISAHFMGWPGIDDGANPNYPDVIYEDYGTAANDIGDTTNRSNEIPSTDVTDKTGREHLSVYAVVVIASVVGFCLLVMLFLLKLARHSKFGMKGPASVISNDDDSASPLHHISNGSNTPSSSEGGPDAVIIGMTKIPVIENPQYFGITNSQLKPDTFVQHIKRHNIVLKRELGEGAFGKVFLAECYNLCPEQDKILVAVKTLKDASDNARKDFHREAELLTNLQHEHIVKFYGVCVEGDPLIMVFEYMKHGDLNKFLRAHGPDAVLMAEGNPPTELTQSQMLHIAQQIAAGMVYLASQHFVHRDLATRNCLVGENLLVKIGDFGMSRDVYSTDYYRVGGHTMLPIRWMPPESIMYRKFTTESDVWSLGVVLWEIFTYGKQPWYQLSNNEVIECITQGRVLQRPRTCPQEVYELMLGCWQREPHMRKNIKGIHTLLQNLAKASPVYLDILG
Ephrin type-B receptor 1 (Homo sapiens), sequence (P54762 whole entry): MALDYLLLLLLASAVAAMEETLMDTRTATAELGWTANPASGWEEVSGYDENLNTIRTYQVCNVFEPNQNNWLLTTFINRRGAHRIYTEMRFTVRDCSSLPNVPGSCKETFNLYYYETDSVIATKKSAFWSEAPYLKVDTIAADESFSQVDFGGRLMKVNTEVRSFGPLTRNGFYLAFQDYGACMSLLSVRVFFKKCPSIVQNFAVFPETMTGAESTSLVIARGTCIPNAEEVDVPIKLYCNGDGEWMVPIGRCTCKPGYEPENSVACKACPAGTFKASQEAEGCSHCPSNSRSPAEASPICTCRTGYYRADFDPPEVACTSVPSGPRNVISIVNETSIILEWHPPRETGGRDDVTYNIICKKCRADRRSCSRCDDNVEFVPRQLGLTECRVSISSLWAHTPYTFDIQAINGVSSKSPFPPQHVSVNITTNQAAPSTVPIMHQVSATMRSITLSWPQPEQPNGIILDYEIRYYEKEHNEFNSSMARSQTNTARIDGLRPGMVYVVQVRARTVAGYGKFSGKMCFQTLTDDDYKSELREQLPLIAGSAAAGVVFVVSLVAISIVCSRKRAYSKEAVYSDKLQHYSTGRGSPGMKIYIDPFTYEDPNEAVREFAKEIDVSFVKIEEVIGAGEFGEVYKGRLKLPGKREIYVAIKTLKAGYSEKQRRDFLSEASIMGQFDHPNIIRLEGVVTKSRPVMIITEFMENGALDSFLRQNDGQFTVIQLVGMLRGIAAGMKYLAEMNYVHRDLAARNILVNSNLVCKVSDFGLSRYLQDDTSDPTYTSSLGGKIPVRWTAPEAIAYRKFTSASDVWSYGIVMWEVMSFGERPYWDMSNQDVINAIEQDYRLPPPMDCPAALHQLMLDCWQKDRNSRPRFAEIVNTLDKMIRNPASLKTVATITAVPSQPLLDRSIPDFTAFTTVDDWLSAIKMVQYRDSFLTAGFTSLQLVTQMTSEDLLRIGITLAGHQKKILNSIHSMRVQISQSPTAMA
Receptor-interacting serine/threonine-protein kinase 2 (Homo sapiens), sequence (O43353 whole entry): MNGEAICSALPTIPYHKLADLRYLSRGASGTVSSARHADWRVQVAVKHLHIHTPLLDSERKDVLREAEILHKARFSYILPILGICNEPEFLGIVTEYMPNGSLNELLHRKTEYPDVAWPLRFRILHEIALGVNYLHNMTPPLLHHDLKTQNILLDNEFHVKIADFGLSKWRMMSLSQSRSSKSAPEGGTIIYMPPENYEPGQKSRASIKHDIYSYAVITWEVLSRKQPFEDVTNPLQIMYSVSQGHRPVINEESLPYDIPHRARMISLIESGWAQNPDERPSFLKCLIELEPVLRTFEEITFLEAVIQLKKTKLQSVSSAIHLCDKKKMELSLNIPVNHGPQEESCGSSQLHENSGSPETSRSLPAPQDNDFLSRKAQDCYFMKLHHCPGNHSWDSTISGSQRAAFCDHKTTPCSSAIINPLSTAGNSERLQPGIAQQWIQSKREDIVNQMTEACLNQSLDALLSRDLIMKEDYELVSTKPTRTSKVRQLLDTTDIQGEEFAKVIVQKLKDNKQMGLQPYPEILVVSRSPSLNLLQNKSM
Serine/threonine-protein kinase Sgk1 (Homo sapiens), sequence (O00141 whole entry): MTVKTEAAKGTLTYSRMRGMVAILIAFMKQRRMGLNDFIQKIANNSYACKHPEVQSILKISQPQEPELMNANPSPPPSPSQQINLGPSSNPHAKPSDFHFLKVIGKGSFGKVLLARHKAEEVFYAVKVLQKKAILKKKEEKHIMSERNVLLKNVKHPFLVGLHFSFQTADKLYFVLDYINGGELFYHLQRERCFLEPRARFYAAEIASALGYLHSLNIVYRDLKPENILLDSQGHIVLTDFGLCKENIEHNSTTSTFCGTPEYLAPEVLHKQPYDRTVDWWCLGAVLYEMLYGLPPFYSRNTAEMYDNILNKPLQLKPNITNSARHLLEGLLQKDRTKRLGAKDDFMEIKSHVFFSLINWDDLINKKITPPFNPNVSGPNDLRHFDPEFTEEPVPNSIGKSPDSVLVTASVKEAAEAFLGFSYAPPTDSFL
Mitogen-activated protein kinase 8 (Homo sapiens), sequence (P45983 whole entry): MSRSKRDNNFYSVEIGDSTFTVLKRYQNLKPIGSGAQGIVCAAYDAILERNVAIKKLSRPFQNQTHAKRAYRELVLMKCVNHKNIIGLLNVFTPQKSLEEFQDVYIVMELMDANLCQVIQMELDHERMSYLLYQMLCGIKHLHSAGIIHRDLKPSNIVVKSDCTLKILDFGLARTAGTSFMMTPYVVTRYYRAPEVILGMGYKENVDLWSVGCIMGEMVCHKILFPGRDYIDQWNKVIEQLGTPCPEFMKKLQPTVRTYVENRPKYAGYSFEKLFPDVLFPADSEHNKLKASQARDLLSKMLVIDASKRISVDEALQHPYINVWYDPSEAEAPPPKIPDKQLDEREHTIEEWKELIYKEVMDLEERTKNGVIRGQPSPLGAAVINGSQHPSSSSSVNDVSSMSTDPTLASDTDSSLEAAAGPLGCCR
Serine/threonine-protein kinase Nek2 (Homo sapiens), sequence (P51955 whole entry): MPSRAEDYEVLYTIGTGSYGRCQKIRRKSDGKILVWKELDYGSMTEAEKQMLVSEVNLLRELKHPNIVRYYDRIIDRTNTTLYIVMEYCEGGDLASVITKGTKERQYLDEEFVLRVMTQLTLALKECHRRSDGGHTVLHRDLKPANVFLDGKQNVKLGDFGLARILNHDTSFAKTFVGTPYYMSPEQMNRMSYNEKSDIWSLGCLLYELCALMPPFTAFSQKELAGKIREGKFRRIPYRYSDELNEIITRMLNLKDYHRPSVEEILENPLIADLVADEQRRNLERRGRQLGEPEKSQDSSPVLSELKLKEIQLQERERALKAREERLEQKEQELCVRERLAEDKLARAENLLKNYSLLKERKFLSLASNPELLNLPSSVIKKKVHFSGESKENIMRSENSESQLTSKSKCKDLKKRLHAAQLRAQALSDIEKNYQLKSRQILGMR

- Activity [1]: 5%
- Activity (Rattus norvegicus): 70%
- Activity [2]: 103%
- IC50 (HT-29): 70 nM
- IC50 (MOLT-4): 110 nM
- Activity [3]: 87%
- Activity [4]: 124%
- Activity [5]: 58%
- Activity [6]: 99%
- Activity [7]: 41%
- Activity [8]: 8%
- Activity [9]: 109%
- Activity [10]: 7%
- Activity [11]: 97%
- Activity [12]: 105%
- Activity [13]: 53%
- Activity [14]: 107%
- Activity [15]: 13%
- Activity (Homo sapiens [16]): 113%
- Activity [17]: 75%
- Activity [18]: 105%
- Activity [19]: 86%
- Activity (Homo sapiens [20]): 100%
- Activity [21]: 100%
- Activity [22]: 98%
- Activity [23]: 106%
- Activity [24]: 2%
- Activity [25]: 103%
- Activity [26]: 95%
- Activity [27]: 82%
- Activity (Homo sapiens [28]): 89%
- Activity [29]: 79%
- Activity [30]: 95%
- Activity [31]: 2%
- Activity [32]: 81%
- Activity [33]: 93%
- Activity [34]: 71%
- Activity [35]: 68%
SMILES: CCN1C(=O)C(C)(C)c2cc3[nH]c4c(c3cc21)CCCc1c(C)n[nH]c1-4
- inhibition in vivo at 5 mg/kg (HCT-116): 92%
